test system: not listed separately; assay: Drug level in APP51/16 transgenic male mouse blood at 60 umol/kg, po after 4 hrs; type: ADME, organism-based; conditions: whole blood, read-out: Drug uptake
In short: (§1)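 Inhibitor given orally to APP51/16 transgenic mice as a suspension in water with 2% cremophor; ritonavir (12.5 mg/kg po, 0.5 h before inhibitor) where noted. Blood concentration (nmol/mL) and brain concentration (nmol/g) determined 4 h after dosing.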

SMILES | concentration at 4 h
CC(C)(C)c1cccc(CN[C@H]2C[S@+]([O-])C[C@@H](Cc3cc(F)c(N)c(OCC(F)(F)F)c3)[C@@H]2O)c1 | 800 nM
COC[C@@H](Oc1cc(C[C@@H]2C[S@@+]([O-])C[C@H](NCc3cccc(C(C)(C)C)c3)[C@H]2O)cc(F)c1N)C(F)(F)F | 300 nM
[2H]C([2H])(N[C@H]1C[S@+]([O-])C[C@@H](Cc2cc(F)c(N)c(O[C@H](COC)C(F)(F)F)c2)[C@@H]1O)c1cccc(C(C)(C)C)c1 | 400 nM

test system: not listed separately; assay: Clearance in mouse; type: ADME, organism-based; conditions: in vivo

SMILES | clearance
CC(C)(C)c1cccc(CN[C@H]2C[S@+]([O-])C[C@@H](Cc3cc(F)c(N)c(OC(C(F)(F)F)C(F)(F)F)c3)[C@@H]2O)c1 | 129 mL/min/kg

test system: Brain; assay: Drug level in APP51/16 transgenic male mouse brain at 180 umol/kg, po after 4 hrs; type: ADME, organism-based; conditions: in vivo; in short: as §1

SMILES | Drug uptake
CC(C)(C)c1cccc(CN[C@H]2C[S@+]([O-])C[C@@H](Cc3cc(F)c(N)c(OC(C(F)(F)F)C(F)(F)F)c3)[C@@H]2O)c1 | 0.8 nmol/g
CC(C)(C)c1cccc(CN[C@H]2C[S@+]([O-])C[C@@H](Cc3cc(F)c(N)c(OCC(F)(F)F)c3)[C@@H]2O)c1 | 1.3 nmol/g
COC[C@@H](Oc1cc(C[C@@H]2C[S@@+]([O-])C[C@H](NCc3cccc(C(C)(C)C)c3)[C@H]2O)cc(F)c1N)C(F)(F)F | 0.7 nmol/g

test system: not listed separately; assay: Drug level in APP51/16 transgenic male mouse blood at 180 umol/kg, po after 4 hrs; type: ADME, organism-based; conditions: whole blood, read-out: Drug uptake; in short: as §1

SMILES | concentration at 4 h
CC(C)(C)c1cccc(CN[C@H]2C[S@+]([O-])C[C@@H](Cc3cc(F)c(N)c(OC(C(F)(F)F)C(F)(F)F)c3)[C@@H]2O)c1 | 900 nM
CC(C)(C)c1cccc(CN[C@H]2C[S@+]([O-])C[C@@H](Cc3cc(F)c(N)c(OCC(F)(F)F)c3)[C@@H]2O)c1 | 6100 nM
COC[C@@H](Oc1cc(C[C@@H]2C[S@@+]([O-])C[C@H](NCc3cccc(C(C)(C)C)c3)[C@H]2O)cc(F)c1N)C(F)(F)F | 3800 nM

test system: not listed separately; assay: Drug level in APP51/16 transgenic male mouse blood at 100 umol/kg, po after 4 hrs; type: ADME, organism-based; conditions: whole blood, read-out: Drug uptake; in short: as §1

SMILES | concentration at 4 h
CC(C)(C)c1cccc(CN[C@H]2C[S@+]([O-])C[C@@H](Cc3cc(F)c(N)c(OCC(F)(F)F)c3)[C@@H]2O)c1 | 2600 nM
COC[C@@H](Oc1cc(C[C@@H]2C[S@@+]([O-])C[C@H](NCc3cccc(C(C)(C)C)c3)[C@H]2O)cc(F)c1N)C(F)(F)F | 1000 nM

test system: not listed separately; assay: Clearance in human liver microsomes; type: ADME, Microsome; conditions: read-out: CLH
In short: (§2)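 Compounds incubated at 37 °C with human or mouse liver microsomes.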

SMILES | microsomal CLint
[2H]C([2H])(N[C@H]1C[S@+]([O-])C[C@@H](Cc2cc(F)c(N)c(O[C@H](COC)C(F)(F)F)c2)[C@@H]1O)c1cccc(C(C)C)c1 | 600 µL/min/mg
COC[C@@H](Oc1cc(C[C@@H]2C[S@@+]([O-])C[C@H](N[C@H](C)c3cccc(C(C)(C)C)c3)[C@H]2O)cc(F)c1N)C(F)(F)F | 600 µL/min/mg
COC[C@@H](Oc1cc(C[C@@H]2C[S@@+]([O-])C[C@H](NCc3cc(C(C)(C)C)ccc3F)[C@H]2O)cc(F)c1N)C(F)(F)F | 400 µL/min/mg
COC[C@@H](Oc1cc(C[C@@H]2C[S@@+]([O-])C[C@H](NCc3cccc(C(C)(C)CO)c3)[C@H]2O)cc(F)c1N)C(F)(F)F | 80 µL/min/mg
COC[C@@H](Oc1cc(C[C@@H]2C[S@@+]([O-])C[C@H](NCc3cccc(C(C)(C)O)c3)[C@H]2O)cc(F)c1N)C(F)(F)F | 40 µL/min/mg
COC[C@@H](Oc1cc(C[C@@H]2C[S@@+]([O-])C[C@H](NCc3cccc(OC(C)C)c3)[C@H]2O)cc(F)c1N)C(F)(F)F | 280 µL/min/mg
COC[C@@H](Oc1cc(C[C@@H]2C[S@@+]([O-])C[C@H](NCc3cccc(C(C)(C)C)c3)[C@H]2O)cc(F)c1N)C(F)(F)F | 500 µL/min/mg
[2H]C([2H])(N[C@H]1C[S@+]([O-])C[C@@H](Cc2cc(F)c(N)c(O[C@H](COC)C(F)(F)F)c2)[C@@H]1O)c1cccc(C(C)(C)C)c1 | 600 µL/min/mg

test system: Brain; assay: Drug level in APP51/16 transgenic male mouse brain at 100 umol/kg, po after 4 hrs; type: ADME, organism-based; conditions: in vivo; in short: as §1

SMILES | Drug uptake
CC(C)(C)c1cccc(CN[C@H]2C[S@+]([O-])C[C@@H](Cc3cc(F)c(N)c(OCC(F)(F)F)c3)[C@@H]2O)c1 | 0.7 nmol/g
COC[C@@H](Oc1cc(C[C@@H]2C[S@@+]([O-])C[C@H](NCc3cccc(C(C)(C)C)c3)[C@H]2O)cc(F)c1N)C(F)(F)F | 0.2 nmol/g

test system: not listed separately; assay: Bioavailability in mouse; type: ADME, organism-based; conditions: in vivo

SMILES | bioavailability
CC(C)(C)c1cccc(CN[C@H]2C[S@+]([O-])C[C@@H](Cc3cc(F)c(N)c(OC(C(F)(F)F)C(F)(F)F)c3)[C@@H]2O)c1 | 14%

test system: not listed separately; assay: Lipophilicity, log P of the compound; type: physicochemical; conditions: octanol/water

SMILES | logP
[2H]C([2H])(N[C@H]1C[S@+]([O-])C[C@@H](Cc2cc(F)c(N)c(O[C@H](COC)C(F)(F)F)c2)[C@@H]1O)c1cccc(C(C)C)c1 | 3.7
COC[C@@H](Oc1cc(C[C@@H]2C[S@@+]([O-])C[C@H](NCc3cc(C(C)(C)C)ccc3F)[C@H]2O)cc(F)c1N)C(F)(F)F | 4.1
COC[C@@H](Oc1cc(C[C@@H]2C[S@@+]([O-])C[C@H](NCc3cccc(C(C)(C)CO)c3)[C@H]2O)cc(F)c1N)C(F)(F)F | 3.4
COC[C@@H](Oc1cc(C[C@@H]2C[S@@+]([O-])C[C@H](NCc3cccc(OC(C)C)c3)[C@H]2O)cc(F)c1N)C(F)(F)F | 3.6
CC(C)(C)c1cccc(CN[C@H]2C[S@+]([O-])C[C@@H](Cc3cc(F)c(N)c(OC(C(F)(F)F)C(F)(F)F)c3)[C@@H]2O)c1 | 5.2
CC(C)(C)c1cccc(CN[C@H]2C[S@+]([O-])C[C@@H](Cc3cc(F)c(N)c(OCC(F)(F)F)c3)[C@@H]2O)c1 | 4.3
COC[C@@H](Oc1cc(C[C@@H]2C[S@@+]([O-])C[C@H](NCc3cccc(C(C)(C)C)c3)[C@H]2O)cc(F)c1N)C(F)(F)F | 3.9

test system: not listed separately; assay: Clearance in mouse liver microsomes; type: ADME, Microsome; conditions: read-out: CLH; in short: as §2

SMILES | microsomal CLint
[2H]C([2H])(N[C@H]1C[S@+]([O-])C[C@@H](Cc2cc(F)c(N)c(O[C@H](COC)C(F)(F)F)c2)[C@@H]1O)c1cccc(C(C)C)c1 | 660 µL/min/mg
COC[C@@H](Oc1cc(C[C@@H]2C[S@@+]([O-])C[C@H](N[C@H](C)c3cccc(C(C)(C)C)c3)[C@H]2O)cc(F)c1N)C(F)(F)F | 730 µL/min/mg
COC[C@@H](Oc1cc(C[C@@H]2C[S@@+]([O-])C[C@H](NCc3cc(C(C)(C)C)ccc3F)[C@H]2O)cc(F)c1N)C(F)(F)F | 580 µL/min/mg
COC[C@@H](Oc1cc(C[C@@H]2C[S@@+]([O-])C[C@H](NCc3cccc(C(C)(C)CO)c3)[C@H]2O)cc(F)c1N)C(F)(F)F | 210 µL/min/mg
COC[C@@H](Oc1cc(C[C@@H]2C[S@@+]([O-])C[C@H](NCc3cccc(C(C)(C)O)c3)[C@H]2O)cc(F)c1N)C(F)(F)F | 150 µL/min/mg
COC[C@@H](Oc1cc(C[C@@H]2C[S@@+]([O-])C[C@H](NCc3cccc(OC(C)C)c3)[C@H]2O)cc(F)c1N)C(F)(F)F | 190 µL/min/mg
COC[C@@H](Oc1cc(C[C@@H]2C[S@@+]([O-])C[C@H](NCc3cccc(C(C)(C)C)c3)[C@H]2O)cc(F)c1N)C(F)(F)F | 480 µL/min/mg
[2H]C([2H])(N[C@H]1C[S@+]([O-])C[C@@H](Cc2cc(F)c(N)c(O[C@H](COC)C(F)(F)F)c2)[C@@H]1O)c1cccc(C(C)(C)C)c1 | 530 µL/min/mg

test system: not listed separately; assay: Apparent permeability of the compound in MDCK cells expressing human MDR1; type: ADME, cell-based, Canis lupus familiaris; conditions: dog
In short: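 Apparent permeability (Papp, […]) measured across MDR1-MDCK cell monolayers transfected with human MDR1.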

SMILES | Papp
COC[C@@H](Oc1cc(C[C@@H]2C[S@@+]([O-])C[C@H](N[C@H](C)c3cccc(C(C)(C)C)c3)[C@H]2O)cc(F)c1N)C(F)(F)F | 17 ×10⁻⁶ cm/s
COC[C@@H](Oc1cc(C[C@@H]2C[S@@+]([O-])C[C@H](NCc3cc(C(C)(C)C)ccc3F)[C@H]2O)cc(F)c1N)C(F)(F)F | 24 ×10⁻⁶ cm/s
COC[C@@H](Oc1cc(C[C@@H]2C[S@@+]([O-])C[C@H](NCc3cccc(C(C)(C)CO)c3)[C@H]2O)cc(F)c1N)C(F)(F)F | 10 ×10⁻⁶ cm/s
COC[C@@H](Oc1cc(C[C@@H]2C[S@@+]([O-])C[C@H](NCc3cccc(C(C)(C)O)c3)[C@H]2O)cc(F)c1N)C(F)(F)F | 8 ×10⁻⁶ cm/s
COC[C@@H](Oc1cc(C[C@@H]2C[S@@+]([O-])C[C@H](NCc3cccc(OC(C)C)c3)[C@H]2O)cc(F)c1N)C(F)(F)F | 21 ×10⁻⁶ cm/s
CC(C)(C)c1cccc(CN[C@H]2C[S@+]([O-])C[C@@H](Cc3cc(F)c(N)c(OC(C(F)(F)F)C(F)(F)F)c3)[C@@H]2O)c1 | 18 ×10⁻⁶ cm/s
CC(C)(C)c1cccc(CN[C@H]2C[S@+]([O-])C[C@@H](Cc3cc(F)c(N)c(OCC(F)(F)F)c3)[C@@H]2O)c1 | 19 ×10⁻⁶ cm/s
COC[C@@H](Oc1cc(C[C@@H]2C[S@@+]([O-])C[C@H](NCc3cccc(C(C)(C)C)c3)[C@H]2O)cc(F)c1N)C(F)(F)F | 18 ×10⁻⁶ cm/s
[2H]C([2H])(N[C@H]1C[S@+]([O-])C[C@@H](Cc2cc(F)c(N)c(O[C@H](COC)C(F)(F)F)c2)[C@@H]1O)c1cccc(C(C)(C)C)c1 | 19 ×10⁻⁶ cm/s

test system: not listed separately; assay: Drug level in APP51/16 transgenic female mouse blood at 100 umol/kg, po after 4 hrs; type: ADME, organism-based; conditions: whole blood, read-out: Drug uptake
In short: (§3)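 APP51/16 transgenic mice received an oral suspension in water with 2% cremophor. Parent inhibitor measured 4 h post-dose in blood (nmol/mL) and brain (nmol/g).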

SMILES | concentration at 4 h
[2H]C([2H])(N[C@H]1C[S@+]([O-])C[C@@H](Cc2cc(F)c(N)c(O[C@H](COC)C(F)(F)F)c2)[C@@H]1O)c1cccc(C(C)C)c1 | 1500 nM
COC[C@@H](Oc1cc(C[C@@H]2C[S@@+]([O-])C[C@H](N[C@H](C)c3cccc(C(C)(C)C)c3)[C@H]2O)cc(F)c1N)C(F)(F)F | 5400 nM

test system: not listed separately; assay: Dissociation constant, pKa of the compound; type: physicochemical; conditions: not given
In short: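 Measured by multi-wavelength UV spectroscopy across a linear pH gradient of 2–12 units.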

SMILES | pKa
CC(C)(C)c1cccc(CN[C@H]2C[S@+]([O-])C[C@@H](Cc3cc(F)c(N)c(OC(C(F)(F)F)C(F)(F)F)c3)[C@@H]2O)c1 | 6.7

test system: Brain; assay: Drug level in APP51/16 transgenic female mouse brain at 100 umol/kg, po after 4 hrs; type: ADME, organism-based; conditions: in vivo; in short: as §3

SMILES | Drug uptake
[2H]C([2H])(N[C@H]1C[S@+]([O-])C[C@@H](Cc2cc(F)c(N)c(O[C@H](COC)C(F)(F)F)c2)[C@@H]1O)c1cccc(C(C)C)c1 | 0.3 nmol/g
COC[C@@H](Oc1cc(C[C@@H]2C[S@@+]([O-])C[C@H](N[C@H](C)c3cccc(C(C)(C)C)c3)[C@H]2O)cc(F)c1N)C(F)(F)F | 0.7 nmol/g

test system: Brain; assay: Drug level in APP51/16 transgenic male mouse brain at 60 umol/kg, po after 4 hrs; type: ADME, organism-based; conditions: in vivo; in short: as §1

SMILES | Drug uptake
CC(C)(C)c1cccc(CN[C@H]2C[S@+]([O-])C[C@@H](Cc3cc(F)c(N)c(OCC(F)(F)F)c3)[C@@H]2O)c1 | 0.4 nmol/g
COC[C@@H](Oc1cc(C[C@@H]2C[S@@+]([O-])C[C@H](NCc3cccc(C(C)(C)C)c3)[C@H]2O)cc(F)c1N)C(F)(F)F | 0.1 nmol/g
[2H]C([2H])(N[C@H]1C[S@+]([O-])C[C@@H](Cc2cc(F)c(N)c(O[C@H](COC)C(F)(F)F)c2)[C@@H]1O)c1cccc(C(C)(C)C)c1 | 0.1 nmol/g
